Data reported in ChEMBL document CHEMBL2157981, “Synthesis of new antimicrobial pyrrolo[2,1-a]isoquinolin-3-ones” (2012).
The source made the active and inactive calls. The calls are words filed in the database; no cut-off is given here.

Experiments:
Aspergillus parasiticus [1] = assay: Fungicidal activity against Aspergillus parasiticus CECT 2681 at 20 ug/disk after 48 hrs by agar diffusion assay; assay type: functional; conditions: CECT 2681, 48 h, read-out: IZ
Procedure, shortened: (§1)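 Fungi were grown on PDA for 7 days at 28 °C and suspended in 0.05% Tween 80 to about 10^6 conidia/mL. 1 mL was mixed into 15 mL PDA. Four 0.5 cm paper disks carrying compound were placed on the set agar. Solvent-only disks served as negative control. The inhibition zone (mm) around each disk was measured. Values are the mean of three independent experiments.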

Fusarium culmorum [2] = assay: Fungicidal activity against Fusarium culmorum CCM 172 at 0.2 mg/disk after 48 hrs by agar diffusion assay; assay type: functional
Procedure, shortened: (§2)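 Fungi were grown 7 days at 28 °C on PDA, then suspended in 0.05% Tween 80 in sterile water to about 10^6 conidia/mL. 1 mL was mixed into 15 mL PDA. After setting, four 0.5 cm paper disks impregnated with test product were added. Controls were solvent-only disks and benomyl disks, dosed per fungus. The read-out was the no-growth inhibition zone (mm), as the mean ± SE of three independent experiments.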

Geotrichum candidum [3] = assay: Fungicidal activity against Geotrichum candidum CCM 245 at 0.2 mg/disk after 48 hrs by agar diffusion assay; assay type: functional; procedure, shortened: as §2
[4] = tested on: Phytophthora citrophthora; assay: Fungicidal activity against Phytophthora citrophthora CECT 2353 at 30 ug/disk after 48 hrs by agar diffusion assay; assay type: functional; conditions: CECT 2353, 48 h, read-out: IZ; procedure, shortened: as §1
Trichoderma viride [5] = assay: Fungicidal activity against Trichoderma viride CECT 2423 at 20 ug/disk after 48 hrs by agar diffusion assay; assay type: functional; conditions: CECT 2423, 48 h, read-out: IZ; procedure, shortened: as §1
[6] = tested on: Pectobacterium carotovorum; assay: Bactericidal activity against Erwinia carotovora CECT 225 at 0.2 mg/disk after 24 hrs by agar diffusion assay; assay type: functional
Procedure, shortened: (§3)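 Each bacterium, kept as 24-h cultures on solid-medium slants, was reactivated in Nutrient Broth for 24 h at 28 or 37 °C depending on species. 1 mL of this suspension was plated and overlaid with 15 mL Plate Count Agar. Once the agar solidified, five paper disks loaded with test product were applied. Plates were incubated 24 h in the dark at 28 or 37 °C by species.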

Escherichia coli [7] = assay: Bactericidal activity against Escherichia coli CECT 405 at 0.2 mg/disk after 24 hrs by agar diffusion assay; assay type: functional; procedure, shortened: as §3
Aspergillus parasiticus [8] = assay: Fungicidal activity against Aspergillus parasiticus CECT 2681 at 0.2 mg/disk after 48 hrs by agar diffusion assay; assay type: functional; procedure, shortened: as §2
[9] = tested on: Phytophthora citrophthora; assay: Fungicidal activity against Phytophthora citrophthora CECT 2353 at 0.2 mg/disk after 48 hrs by agar diffusion assay; assay type: functional; procedure, shortened: as §2
Enterococcus faecalis = assay: Bactericidal activity against Enterococcus faecalis CECT 481 at 0.2 mg/disk after 24 hrs by agar diffusion assay; assay type: functional; procedure, shortened: as §3
Escherichia coli [10] = assay: Bactericidal activity against Escherichia coli CECT 100 at 0.2 mg/disk after 24 hrs by agar diffusion assay; assay type: functional; procedure, shortened: as §3
Trichoderma viride [11] = assay: Fungicidal activity against Trichoderma viride CECT 2423 at 0.2 mg/disk after 48 hrs by agar diffusion assay; assay type: functional; procedure, shortened: as §2
Salmonella typhi = assay: Bactericidal activity against Salmonella typhi CECT 409 at 0.2 mg/disk after 24 hrs by agar diffusion assay; assay type: functional, Salmonella enterica subsp. enterica serovar Typhi; conditions: for Activity: Salmonella enterica subsp. enterica serovar Typhi
Procedure, shortened: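 Bacteria from 24-h slant cultures reactivated in Nutrient Broth for 24 h at 28 or 37 °C depending on strain. 1 mL of suspension was placed in a plate and overlaid with 15 mL Plate Count Agar. After solidification, five paper disks loaded with compound were applied. Plates were incubated 24 h in the dark at 28 or 37 °C depending on strain.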

Staphylococcus aureus = assay: Bactericidal activity against Staphylococcus aureus CECT 86 at 0.2 mg/disk after 24 hrs by agar diffusion assay; assay type: functional; procedure, shortened: as §3
Bacillus cereus = assay: Bactericidal activity against Bacillus cereus CECT 148 at 0.2 mg/disk after 24 hrs by agar diffusion assay; assay type: functional; procedure, shortened: as §3
Fusarium culmorum [12] = assay: Fungicidal activity against Fusarium culmorum CCM 172 at […] after 48 hrs by agar diffusion assay; assay type: functional, organism-based; conditions: 0.4 mg/disk; procedure, shortened: as §2
[13] = tested on: Phytophthora citrophthora; assay: Fungicidal activity against Phytophthora citrophthora CECT 2353 at 0.4 mg/disk after 48 hrs by agar diffusion assay; assay type: functional, organism-based; procedure, shortened: as §2
Aspergillus parasiticus [14] = assay: Fungicidal activity against Aspergillus parasiticus CECT 2681 at 0.4 mg/disk after 48 hrs by agar diffusion assay; assay type: functional, organism-based; procedure, shortened: as §2
Geotrichum candidum [15] = assay: Fungicidal activity against Geotrichum candidum CCM 245 at 0.4 mg/disk after 48 hrs by agar diffusion assay; assay type: functional, organism-based; procedure, shortened: as §2
Trichoderma viride [16] = assay: Fungicidal activity against Trichoderma viride CECT 2423 at 0.4 mg/disk after 48 hrs by agar diffusion assay; assay type: functional, organism-based; procedure, shortened: as §2

SMILES	inhibition zone (IZ) (Fusarium culmorum [2]) [mm]	inhibition zone (IZ) (Geotrichum candidum [3]) [mm]	inhibition zone (IZ) [6] [mm]	inhibition zone (IZ) (Escherichia coli [7]) [mm]	inhibition zone (IZ) (Enterococcus faecalis) [mm]	inhibition zone (IZ) (Escherichia coli [10]) [mm]	inhibition zone (IZ) (Salmonella typhi) [mm]	inhibition zone (IZ) (Staphylococcus aureus) [mm]	inhibition zone (IZ) (Bacillus cereus) [mm]	Activity (Fusarium culmorum [12])	Activity [13]	Activity (Aspergillus parasiticus [14])	Activity (Geotrichum candidum [15])	Activity (Trichoderma viride [16])	other results
CCCCNC(=O)n1c(NC(=O)OC)nc2ccccc21 [BENOMYL]	27.66	0													zone of inhibition at 20 µg/disc (Aspergillus parasiticus [1]): 29.3 mm; zone of inhibition at 30 µg/disc [4]: 44.3 mm; zone of inhibition at 20 µg/disc (Trichoderma viride [5]): 29.3 mm
CCNC(=O)Oc1ccc2c(c1)CCN1C(=O)CCC21 (configuration not stated)	0	0	8.83	6.83	8.5	6.33	7.5	0	6.5						inhibition zone (IZ) (Aspergillus parasiticus [8]): 0 mm; inhibition zone (IZ) [9]: 9.66 mm; inhibition zone (IZ) (Trichoderma viride [11]): 0 mm
CN(C)[C@@H]1C(O)=C(C(N)=O)C(=O)[C@@]2(O)C(O)=C3C(=O)c4c(O)cccc4[C@@](C)(O)[C@H]3C[C@@H]12 [TETRACYCLINE]			13.33	25.66	26	25.66		27	24.33						
O=C1CCC2c3cc(O)c(O)cc3CCN12 (racemic)			0	0	0	0	0	0	6.66	inactive	inactive	inactive	inactive	inactive	
O=C1CCC2c3cc(OCc4ccc(F)cc4)c(OCc4ccc(F)cc4)cc3CCN12 (configuration not stated)			7	6.83	6.33	0	5.83	0	7.33	inactive	inactive	inactive	inactive	inactive	
O=C(COc1ccc2c(c1)CCN1C(=O)CCC21)N1CCCCC1 (configuration not stated)															Activity (Fusarium culmorum [2]): inactive; Activity [6]: inactive; Activity (Escherichia coli [7]): inactive; Activity (Aspergillus parasiticus [8]): inactive; Activity [9]: inactive; Activity (Enterococcus faecalis): inactive; Activity (Escherichia coli [10]): inactive; Activity (Geotrichum candidum [3]): inactive; Activity (Trichoderma viride [11]): inactive; Activity (Salmonella typhi): inactive; Activity (Staphylococcus aureus): inactive; Activity (Bacillus cereus): inactive
O=C1CCC2c3cc(O)c(Cl)cc3CCN12 (configuration not stated)										inactive	inactive	inactive	inactive	inactive	Activity [6]: inactive; Activity (Escherichia coli [7]): inactive; Activity (Enterococcus faecalis): inactive; Activity (Escherichia coli [10]): inactive; Activity (Salmonella typhi): inactive; Activity (Staphylococcus aureus): inactive; Activity (Bacillus cereus): inactive
COc1cc2c(cc1Cl)CCN1C(=O)CCC21 (configuration not stated)	7.5	6.33	10.33	6.83	6.83	6.16		7.83	7.33						inhibition zone (IZ) (Aspergillus parasiticus [8]): 7.5 mm; inhibition zone (IZ) [9]: 6.83 mm; inhibition zone (IZ) (Trichoderma viride [11]): 0 mm
